The source of these data is ChEMBL document CHEMBL3856275, “Discovery of Second Generation Reversible Covalent DPP1 Inhibitors Leading to an Oxazepane Amidoacetonitrile Based Clinical Candidate (AZD7986)” (J Med Chem, 2016).

In brackets after ≈: the same amount, converted by molar mass. Some results are limits rather than exact numbers.

The nature of data set [1]: Protein binding in human plasma at 10 uM after 6 hrs by LC-MS/MS method. It is filed as ADME, cell-free. The conditions noted are these: read-out: PPB (converted).
The nature of data set [2]: Intrinsic clearance in human liver microsomes at 1 uM after 5 to 40 mins by LC-MS/MS method. The data set is classed as ADME. The conditions noted are these: read-out: CLH. On the technique in general: Microsomes from liver hold many membrane-bound enzymes, among them those of drug oxidation.
The nature of data set [3]: Intrinsic clearance in rat hepatocytes assessed per 10^6 cells at 1 uM after 10 to 90 mins by LC-MS/MS method. The data set is classed as ADME, cell-based, Hepatocyte.
A short description of data set [4]: Protein binding in rat plasma at 10 uM after 6 hrs by LC-MS/MS method. The data set is classed as ADME, cell-free. The conditions noted are these: read-out: PPB (converted).
For data set [5], the target named is T1, Dipeptidyl peptidase 1 (Homo sapiens, UniProt P53634). Briefly: Inhibition of human recombinant DPP1 using Gly-Arg-AMC as substrate preincubated for 30 mins followed by substrate addition by fluorometric assay. The procedure, abridged: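 Isolated human recombinant DPP1 was run in a fluorometric assay in piperazine-based buffer. Compound was pre-incubated with enzyme for 30 min at rt, then Gly-Arg-AMC dipeptide substrate was added. Data were curve-fitted to give pIC50, as the mean of at least two experiments.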
T1 sequence (P53634 25-134 limits assumed): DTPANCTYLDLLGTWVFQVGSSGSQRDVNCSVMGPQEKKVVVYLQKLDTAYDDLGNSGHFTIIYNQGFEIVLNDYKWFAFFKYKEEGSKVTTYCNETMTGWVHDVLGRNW
T1 sequence (P53634 231-394 limits assumed): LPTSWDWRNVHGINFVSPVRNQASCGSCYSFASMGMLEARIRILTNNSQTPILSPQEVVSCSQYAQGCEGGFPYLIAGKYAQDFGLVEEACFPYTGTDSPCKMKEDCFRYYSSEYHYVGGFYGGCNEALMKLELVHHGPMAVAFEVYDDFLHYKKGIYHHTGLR
T1 sequence (P53634 395-463 limits assumed): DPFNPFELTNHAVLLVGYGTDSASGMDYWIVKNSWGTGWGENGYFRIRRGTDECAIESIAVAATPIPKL

The target of data set [6] is T1, Dipeptidyl peptidase 1. The data set is described as follows: Inhibition of DPP1 in human U937 cells using Gly-Phe-AFC as substrate preincubated for 60 mins followed by substrate addition by fluorescence assay. It is filed as cell-based, U-937.
The nature of data set [7]: Propionaldehyde reactivity assessed as half life of the compound at pH 7.4 by LC-UV method. The data set is classed as physicochemical.
A short description of data set [8]: Apparent permeability across apical to basolateral side in human Caco2 cells at 10 uM after 1 hr by LC-MS method. The conditions noted are these: Caco-2.
Data set [9] is described as follows: Apparent permeability across basolateral to apical side in human Caco2 cells at 10 uM after 1 hr by LC-MS method. The conditions noted are these: Caco-2. (Passage across Caco-2 layers is used to estimate intestinal permeability.)
Data set [10] is described as follows: Efflux ratio of apparent permeability across basolateral to apical over apical to basolateral side in human Caco2 cells at 10 uM after 1 hr by LC-MS method. The conditions noted are these: Caco-2.
Data set [11] in a line: Intrinsic clearance in human hepatocytes assessed per 10^6 cells at 1 uM after 10 to 90 mins by LC-MS/MS method. It is filed as ADME, cell-based, Hepatocyte.
Data set [12] is described as follows: Intrinsic clearance in dog hepatocytes assessed per 10^6 cells at 1 uM after 10 to 90 mins by LC-MS/MS method. It is filed as ADME, cell-based, Canis lupus familiaris, Hepatocyte.
Data set [13] is described as follows: Protein binding in dog plasma at 10 uM after 6 hrs by LC-MS/MS method. It is filed as ADME, cell-free, Canis lupus familiaris. The conditions noted are these: read-out: PPB (converted).
The nature of data set [14]: Clearance in Han Wistar rat at 1 mg/kg, iv and 3 mg/kg, po. The data set is classed as ADME, organism-based. As to conditions: in vivo. The procedure, abridged:
(§1)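 Han Wistar rat PK with 1 mg/kg iv and 3 mg/kg po doses, both in pH3 buffer. Clearance is given in ml/min/kg, Vss in L/kg and t1/2 in h.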

Data set [15] can be described thus: Volume of distribution at steady state in Han Wistar rat at 1 mg/kg, iv and 3 mg/kg, po. The data set is classed as ADME, organism-based. As to conditions: in vivo, read-out: Vdss. The procedure, abridged: as §1
The nature of data set [16]: Half life in Han Wistar rat at 1 mg/kg, iv and 3 mg/kg, po. It is filed as ADME, organism-based. As to conditions: in vivo. The procedure, abridged: as §1
Data set [17] is described as follows: Oral bioavailability in Han Wistar rat at 3 mg/kg. The conditions noted are these: in vivo. It is filed as ADME, organism-based. In short, it runs like this:
as §1

A short description of data set [18]: Clearance in Beagle dog at 1 mg/kg, iv and 2 mg/kg, po. It is filed as ADME, organism-based, Canis lupus familiaris. The conditions noted are these: in vivo.
Data set [19] can be described thus: Volume of distribution at steady state in Beagle dog at 1 mg/kg, iv and 2 mg/kg, po. The conditions noted are these: in vivo, read-out: Vdss. The data set is classed as ADME, organism-based, Canis lupus familiaris.
Data set [20] can be described thus: Half life in Beagle dog at 1 mg/kg, iv and 2 mg/kg, po. It is filed as ADME, organism-based, Canis lupus familiaris. The conditions noted are these: in vivo.
Data set [21] is described as follows: Oral bioavailability in Beagle dog at 2 mg/kg. The data set is classed as ADME, organism-based, Canis lupus familiaris. The conditions noted are these: in vivo.
Data set [22] concerns the target Voltage-gated inwardly rectifying potassium channel KCNH2 (Homo sapiens, UniProt Q12809).
A short description of data set [23]: physchem. As to conditions: phosphate buffered saline, pH 7.4.
Data set [24] is described as follows: physchem. As to conditions: octanol/water, pH 7.4.
Data set [25] in a line: Clearance in Sprague-Dawley rat at 1 mg/kg, iv or 3 mg/kg, po. It is filed as ADME, organism-based. The conditions noted are these: in vivo.
The nature of data set [26]: Volume of distribution at steady state in Sprague-Dawley rat at 1 mg/kg, iv or 3 mg/kg, po. It is filed as ADME, organism-based. As to conditions: in vivo, read-out: Vdss.
The nature of data set [27]: Half life in Sprague-Dawley rat at 1 mg/kg, iv or 3 mg/kg, po. As to conditions: in vivo. It is filed as ADME, organism-based.
Data set [28] can be described thus: Oral bioavailability in Sprague-Dawley rat at 3 mg/kg. The data set is classed as ADME, organism-based. The conditions noted are these: in vivo.

Chain of Voltage-gated inwardly rectifying potassium channel KCNH2 (Q12809 whole entry): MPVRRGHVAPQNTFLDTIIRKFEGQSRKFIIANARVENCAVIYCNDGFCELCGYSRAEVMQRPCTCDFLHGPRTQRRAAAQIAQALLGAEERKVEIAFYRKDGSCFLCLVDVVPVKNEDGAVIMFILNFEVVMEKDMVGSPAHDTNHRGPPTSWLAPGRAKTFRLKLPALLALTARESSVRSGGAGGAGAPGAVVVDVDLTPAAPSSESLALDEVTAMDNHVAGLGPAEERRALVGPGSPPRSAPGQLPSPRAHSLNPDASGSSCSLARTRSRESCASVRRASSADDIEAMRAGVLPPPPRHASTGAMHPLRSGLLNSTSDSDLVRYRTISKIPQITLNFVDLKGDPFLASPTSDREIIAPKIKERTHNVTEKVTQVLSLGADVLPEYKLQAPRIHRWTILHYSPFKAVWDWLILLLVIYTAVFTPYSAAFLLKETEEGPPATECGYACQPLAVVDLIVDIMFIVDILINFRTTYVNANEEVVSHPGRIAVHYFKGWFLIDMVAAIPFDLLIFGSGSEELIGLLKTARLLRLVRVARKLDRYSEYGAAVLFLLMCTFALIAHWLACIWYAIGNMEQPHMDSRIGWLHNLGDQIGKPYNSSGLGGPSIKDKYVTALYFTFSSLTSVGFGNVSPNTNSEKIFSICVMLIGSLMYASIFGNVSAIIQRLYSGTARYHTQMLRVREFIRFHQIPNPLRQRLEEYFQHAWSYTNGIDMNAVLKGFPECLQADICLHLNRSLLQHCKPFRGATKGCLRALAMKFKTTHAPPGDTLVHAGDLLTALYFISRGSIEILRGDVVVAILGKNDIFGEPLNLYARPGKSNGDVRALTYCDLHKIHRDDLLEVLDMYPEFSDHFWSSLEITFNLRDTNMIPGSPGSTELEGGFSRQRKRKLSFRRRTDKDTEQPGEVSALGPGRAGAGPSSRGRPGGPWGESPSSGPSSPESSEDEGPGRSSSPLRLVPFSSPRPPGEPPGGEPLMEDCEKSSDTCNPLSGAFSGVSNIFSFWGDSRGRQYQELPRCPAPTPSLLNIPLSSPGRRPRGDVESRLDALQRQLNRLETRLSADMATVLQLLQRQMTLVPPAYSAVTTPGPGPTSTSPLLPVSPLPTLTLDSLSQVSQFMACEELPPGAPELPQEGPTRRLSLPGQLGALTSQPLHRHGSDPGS

Broadly, the IC50 is the concentration needed to halve the response being measured. A word on the half-life: it is the time in which the quantity being followed falls by half. A word on the Papp A→B: it is how fast a substance crosses the layer from the apical side. Usually Papp B→A stands for how fast a substance crosses the layer from the basolateral side. The efflux ratio is a quotient of directional permeabilities that is used to spot active efflux. What is called bioavailability is the share of a dose that reaches the circulation, judged against a reference dose that is usually intravenous. As a reminder, the solubility (kinetic) is the concentration staying in solution when a stock, usually in DMSO, is diluted into the medium. As usually defined, the logD is lipophilicity at a set pH, counting ionised and neutral species. In the case of `N#Cc1ccc(-c2ccc(C[C@@H](C#N)NC(=O)[C@@H]3CNCCCO3)cc2)cc1`, the fraction unbound at 6 h, 10 µM in data set [1] was 0.09; in data set [4] it was 0.24; in [13], 0.25. Moreover, the microsomal CLint at 1 µM in data set [2] was 9.5 µL/min/mg. The results for the CLH in [3] and in data set [12] were less than 3.5 µL/min/10^6 cells and less than 4 µL/min/10^6 cells, respectively. Besides, the IC50 in [5] was 39.8 nM; in data set [6], 31.6 nM; in data set [22] it was 17000 nM. Moreover, the figures for the half-life in data set [7], in data set [16] and in data set [20] were greater than 50 h, 6.2 h and 10.7 h, respectively. For the same compound, the Papp A→B at 1 h, 10 µM in [8] worked out at 19 ×10⁻⁶ cm/s. In addition, the basolateral-to-apical permeability (Papp B→A) at 1 h, 10 µM in data set [9] stood at 45 ×10⁻⁶ cm/s. Further, in data set [10], the efflux ratio at 1 h, 10 µM was 2.4. For the same compound, the intrinsic clearance (CLint) in [11] is less than 3.5 µL/min/10^6 cells. In addition, the clearance was found to be 3.8 mL/min/kg in data set [14] and 4.1 mL/min/kg in data set [18]. For the same compound, the Vd turned out to be 2 L/kg in data set [15] and 3.9 L/kg in data set [19]. Besides, the figures for the bioavailability in data set [17] and in [21] were 25% and 71%, respectively. In data set [23], this compound had a kinetic solubility at 2 h of 170 µM (≈ 63.7 µg/mL). In data set [24], this compound gave a logD at 10 µM of 1.1.
Take `CCn1c(=O)oc2ccc(-c3ccc(C[C@@H](C#N)NC(=O)[C@@H]4CNCCCO4)cc3)cc21`: the fraction unbound at 6 h, 10 µM is 0.06 in data set [1], 0.08 in data set [4] and 0.14 in data set [13]. Further, the microsomal CLint at 1 µM in [2] is less than 14 µL/min/mg. Further, the CLH in data set [3] and in data set [12] was less than 3.5 µL/min/10^6 cells each time. In addition, the half-life was greater than 50 h in data set [7], 16 h in data set [20] and 8 h in data set [27]. In data set [11], the intrinsic clearance (CLint) is less than 3.5 µL/min/10^6 cells. The clearance in data set [18] was determined as 6 mL/min/kg; in data set [25] it was 4 mL/min/kg. Moreover, the Vd in data set [19] was 9 L/kg; in [26], 2 L/kg. For the same compound, the bioavailability came out at 85% in data set [21] and 36% in [28].
